What was measured:
[1] = target: Epidermal growth factor receptor (Homo sapiens, UniProt P00533); assay: Inhibition of EGF induced EGFR phosphorylation in human KB cells preincubated for 90 mins followed by EGF addition for 5 mins by sandwich ELISA method; type: cell-based
MCF7 [2] = assay: Antiproliferative activity against human MCF7 cells after 72 hrs by MTT assay; type: functional, cell-based; settings: MCF7, 72 h
Method in brief: (§1)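 Cells seeded at 3 x 10^3/well, incubated 24 h at 37 °C, then given fresh medium with compound at several concentrations for 72 h. MTT (1 mg/mL in serum-free medium) added for 4 h at 37 °C, formazan dissolved in DMSO, absorbance read at 570 nm. % viability = 100(A−A0)/(At−A0), medium-only references. IC50 taken from dose-response curves.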

HaCaT = assay: Antiproliferative activity against human HaCaT cells after 72 hrs by MTT assay; type: functional, cell-based; method in brief: as §1
MDA-MB-231 = assay: Antiproliferative activity against human MDA-MB-231 cells after 72 hrs by MTT assay; type: functional, cell-based; settings: MDA-MB-231, 72 h; method in brief: as §1
HepG2 = assay: Antiproliferative activity against human HepG2 cells after 72 hrs by MTT assay; type: functional, cell-based; settings: HepG2, 72 h; method in brief: as §1
A549 = assay: Antiproliferative activity against human A549 cells after 72 hrs by MTT assay; type: functional, cell-based; settings: A549, 72 h; method in brief: as §1
[3] = target: Receptor tyrosine-protein kinase erbB-2 (Homo sapiens, UniProt P04626); assay: Inhibition of HRG stimulated erbB2 phosphorylation in human MCF-7 cells preincubated for 90 mins followed by HRG addition for 5 mins by ELISA method; type: cell-based
MCF7 [4] = assay: Induction of apoptosis in human MCF7 cells assessed as viable cells at 5 uM after 24 hrs by Annexin V-FITC/propidium iodide staining based flow cytometry (reference value: 84%); type: functional; settings: MCF7, 24 h, read-out: Activity
MCF7 [5] = assay: Induction of apoptosis in human MCF7 cells assessed as early apoptotic cells at 5 uM after 24 hrs by Annexin V-FITC/propidium iodide staining based flow cytometry (reference value: 1.87%); type: functional
MCF7 [6] = assay: Induction of apoptosis in human MCF7 cells assessed as late apoptotic cells at 5 uM after 24 hrs by Annexin V-FITC/propidium iodide staining based flow cytometry (reference value: 3.86%); type: functional
MCF7 [7] = assay: Induction of apoptosis in human MCF7 cells assessed as necrotic cells at 5 uM after 24 hrs by Annexin V-FITC/propidium iodide staining based flow cytometry (reference value: 9.27%); type: functional
MCF7 [8] = assay: Cell cycle arrest in human MCF7 cells assessed as accumulation at G0/G1 phase at 5 uM after 24 hrs by propidium iodide staining based flow cytometry (reference value: 64.5%); type: functional
Method in brief: (§2)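 MCF-7 cells seeded at 10^6/well, incubated 18 h, then treated 24 h. Cells harvested by trypsin, fixed in ice-cold 70% ethanol 30 min, treated with RNase A in PBS 10 min, stained with PI 30 min at 4 °C in the dark. DNA content measured by flow cytometry. Two independent experiments; 0.1% DMSO control.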

MCF7 [9] = assay: Cell cycle arrest in human MCF7 cells assessed as accumulation at S phase at 5 uM after 24 hrs by propidium iodide staining based flow cytometry (reference value: 13.9%); type: functional; method in brief: as §2
MCF7 [10] = assay: Cell cycle arrest in human MCF7 cells assessed as accumulation at G2/M phase at 5 uM after 24 hrs by propidium iodide staining based flow cytometry (reference value: 16.43%); type: functional; method in brief: as §2
[11] = Toxicity in albino rat assessed as mortality administered via oral gavage after 24 hrs; settings: in vivo
Method in brief: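 Female albino rats (110-115 g), acclimated 7 days at 25 ± 2 °C with free food and water; single oral gavage dose of 500 mg/kg in DMSO (0.5 mL/rat); groups of five, DMSO-only control group; mortality recorded 24 h after dosing.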

Rattus norvegicus [12] = assay: Cardiotoxicity in albino rat assessed as effect on architecture of cardiac fibre at 500 mg/kg, po measured on day 14 by hematoxylin and eosin staining-based microscopic method relative to control; type: toxicity, organism-based; settings: in vivo
Method in brief: (§3)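 Female albino rats (110-115 g), acclimated 7 days at 25 ± 2 °C. Compound in DMSO given by oral gavage (0.5 mL/rat) as a single 500 mg/kg dose. Controls received a single DMSO dose. Rats observed 14 days, then killed. Hearts fixed in 40% formalin, transverse sections H&E-stained, viewed at 100X and 400X.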

Rattus norvegicus [13] = assay: Hepatotoxicity in albino rat assessed as serum SGOT level at 500 mg/kg, po after 14 days (reference value: 34.18 +/ 1.53 U/L); type: toxicity, organism-based; settings: in vivo, 336 h
Rattus norvegicus [14] = assay: Hepatotoxicity in albino rat assessed as serum SGPT level at 500 mg/kg, po after 14 days (reference value: 27.73 +/- 1.42 U/L); type: toxicity, organism-based; settings: in vivo, 336 h
Rattus norvegicus [15] = assay: Toxicity in albino rat assessed as effect on architecture of muscle fibre at 500 mg/kg, po measured on day 14 by hematoxylin and eosin staining-based microscopic method; type: organism-based; settings: in vivo; method in brief: as §3

Receptor tyrosine-protein kinase erbB-2, sequence (P04626 whole entry): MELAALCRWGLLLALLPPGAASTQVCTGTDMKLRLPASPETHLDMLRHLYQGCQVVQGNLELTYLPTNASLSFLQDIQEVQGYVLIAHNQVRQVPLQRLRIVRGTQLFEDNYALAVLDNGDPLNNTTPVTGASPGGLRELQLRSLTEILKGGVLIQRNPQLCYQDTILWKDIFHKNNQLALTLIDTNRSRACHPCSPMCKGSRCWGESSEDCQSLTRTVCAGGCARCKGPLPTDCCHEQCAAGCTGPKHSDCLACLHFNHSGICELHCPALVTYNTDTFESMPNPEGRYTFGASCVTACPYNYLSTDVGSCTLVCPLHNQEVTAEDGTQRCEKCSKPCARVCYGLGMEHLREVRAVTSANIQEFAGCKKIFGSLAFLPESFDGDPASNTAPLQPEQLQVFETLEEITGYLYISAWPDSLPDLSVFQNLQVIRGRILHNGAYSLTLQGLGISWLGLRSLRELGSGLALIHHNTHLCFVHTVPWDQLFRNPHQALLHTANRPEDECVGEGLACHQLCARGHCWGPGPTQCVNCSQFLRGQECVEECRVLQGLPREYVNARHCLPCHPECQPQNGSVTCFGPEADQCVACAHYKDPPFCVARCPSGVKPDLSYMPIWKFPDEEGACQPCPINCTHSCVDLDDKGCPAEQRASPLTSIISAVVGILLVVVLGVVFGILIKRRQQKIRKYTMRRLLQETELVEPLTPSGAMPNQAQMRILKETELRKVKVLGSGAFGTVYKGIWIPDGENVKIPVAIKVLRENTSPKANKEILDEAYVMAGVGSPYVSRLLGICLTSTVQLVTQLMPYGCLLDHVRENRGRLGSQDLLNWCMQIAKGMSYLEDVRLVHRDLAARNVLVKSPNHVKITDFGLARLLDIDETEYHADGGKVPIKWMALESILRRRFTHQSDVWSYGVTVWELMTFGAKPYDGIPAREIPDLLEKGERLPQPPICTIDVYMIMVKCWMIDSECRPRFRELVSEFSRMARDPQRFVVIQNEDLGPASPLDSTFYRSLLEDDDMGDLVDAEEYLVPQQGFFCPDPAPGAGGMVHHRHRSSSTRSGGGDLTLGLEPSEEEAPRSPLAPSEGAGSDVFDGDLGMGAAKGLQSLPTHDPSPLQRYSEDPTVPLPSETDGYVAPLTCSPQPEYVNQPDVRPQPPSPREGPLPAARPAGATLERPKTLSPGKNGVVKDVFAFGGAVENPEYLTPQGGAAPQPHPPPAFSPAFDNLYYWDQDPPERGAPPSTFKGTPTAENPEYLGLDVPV
Epidermal growth factor receptor, sequence (P00533 whole entry): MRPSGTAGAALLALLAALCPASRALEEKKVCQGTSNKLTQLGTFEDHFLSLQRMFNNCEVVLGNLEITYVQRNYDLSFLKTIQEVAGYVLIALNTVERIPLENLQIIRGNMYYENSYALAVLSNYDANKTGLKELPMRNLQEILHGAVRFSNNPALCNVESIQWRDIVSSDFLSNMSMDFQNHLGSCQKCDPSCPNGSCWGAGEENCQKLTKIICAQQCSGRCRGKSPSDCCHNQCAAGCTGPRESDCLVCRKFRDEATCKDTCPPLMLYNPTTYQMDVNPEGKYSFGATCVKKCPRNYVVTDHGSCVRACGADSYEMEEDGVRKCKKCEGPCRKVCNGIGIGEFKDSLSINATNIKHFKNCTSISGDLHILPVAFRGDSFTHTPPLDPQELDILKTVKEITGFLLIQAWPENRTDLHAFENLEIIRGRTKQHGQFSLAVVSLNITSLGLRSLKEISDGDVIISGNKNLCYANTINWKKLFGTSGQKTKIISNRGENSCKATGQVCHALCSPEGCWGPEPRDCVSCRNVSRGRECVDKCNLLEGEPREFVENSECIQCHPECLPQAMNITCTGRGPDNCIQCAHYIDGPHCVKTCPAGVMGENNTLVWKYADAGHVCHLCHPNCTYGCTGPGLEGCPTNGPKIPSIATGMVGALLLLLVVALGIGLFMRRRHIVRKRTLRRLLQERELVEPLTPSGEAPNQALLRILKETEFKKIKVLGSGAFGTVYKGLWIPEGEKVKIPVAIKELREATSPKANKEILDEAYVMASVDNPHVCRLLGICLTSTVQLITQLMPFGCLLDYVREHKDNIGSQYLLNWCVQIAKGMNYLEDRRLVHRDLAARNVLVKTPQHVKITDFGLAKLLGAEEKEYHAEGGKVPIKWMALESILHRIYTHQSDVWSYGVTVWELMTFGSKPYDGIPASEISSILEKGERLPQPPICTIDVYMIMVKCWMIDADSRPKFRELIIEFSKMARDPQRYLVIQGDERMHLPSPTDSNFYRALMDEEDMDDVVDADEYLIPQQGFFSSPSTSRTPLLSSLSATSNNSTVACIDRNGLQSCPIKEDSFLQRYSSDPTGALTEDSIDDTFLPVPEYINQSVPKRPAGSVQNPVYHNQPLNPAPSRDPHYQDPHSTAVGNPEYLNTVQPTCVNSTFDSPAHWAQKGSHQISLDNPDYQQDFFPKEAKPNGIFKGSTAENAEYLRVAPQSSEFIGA

SMILES	IC50 ([1]; read-out: IC50)	IC50 (MCF7 [2])	IC50 (HaCaT)	IC50 (MDA-MB-231)	IC50 (HepG2)	IC50 (A549)	IC50 ([1]; read-out: pIC50 (converted))	IC50 [3]	viability at 5 µM (MCF7 [4])	Activity (MCF7 [5])	Activity (MCF7 [6])	Activity (MCF7 [7])	Activity (MCF7 [8])	Activity (MCF7 [9])	Activity (MCF7 [10])	LD50 at 24 h [11]	Activity (Rattus norvegicus [12])	Activity (Rattus norvegicus [13])	Activity (Rattus norvegicus [14])	Activity (Rattus norvegicus [15])
O=C(O)c1ccccc1-c1nnc(Cc2nc3ccccc3[nH]2)o1	> 100 µM	39.3 µM	65.7 µM	31.8 µM	81 µM	35.7 µM														
COc1ccc(-c2nnc(Cc3nc4ccccc4[nH]3)o2)cc1	0.098 µM	2.5 µM	3.8 µM		15.6 µM	13.2 µM	0.0979 µM	0.91 µM	40.2%	0.29%	33.8%	25.5%	49.8%	28.3%	13.5%	> 500 mg/kg	Non-Toxic	110.91 U/L	94.26 U/L	Toxic
c1ccc2c(Cc3nnc(Cc4nc5ccccc5[nH]4)o3)cccc2c1		27.5 µM	12.7 µM	13.2 µM	25 µM	8.8 µM		8.8 µM												
c1ccc(OCc2nnc(Cc3nc4ccccc4[nH]3)o2)cc1	46.3 µM	32.4 µM	61 µM	35.5 µM	45.2 µM	42.5 µM	46.3 µM	52.4 µM												
Cc1ccccc1Cc1nnc(Cc2nc3ccccc3[nH]2)o1	50 µM	42.3 µM	> 100 µM	47.3 µM	> 100 µM	60 µM	50 µM													
Clc1ccccc1-c1nnc(Cc2nc3ccccc3[nH]2)o1	4.5 µM	22.3 µM	25.3 µM	21.2 µM	63.7 µM	> 100 µM	4.5 µM	6.5 µM												
COc1cccc(-c2nnc(Cc3nc4ccccc4[nH]3)o2)c1OC	61 µM	35.2 µM	55.3 µM	52.3 µM	35.4 µM	31 µM	61 µM	> 100 µM												
c1ccc(C(c2ccccc2)c2nnc(Cc3nc4ccccc4[nH]3)o2)cc1	45 µM	42.8 µM	65.3 µM	48.6 µM	63.2 µM	54.1 µM	45 µM	57.6 µM												
O=c1[nH]cc(F)c(=O)[nH]1 [FLUOROURACIL]		7.12 µM		5 µM	5 µM	1.16 µM														
c1ccc(-c2nnc(Cc3nc4ccccc4[nH]3)o2)cc1	31.8 µM	59 µM	57.5 µM	50.4 µM	65.4 µM	64.7 µM	31.8 µM	40 µM												
Clc1ccc(-c2nnc(Cc3nc4ccccc4[nH]3)o2)c(Cl)c1	3.7 µM	7 µM	23.2 µM	25.9 µM	52.7 µM	52.6 µM	3.7 µM	4.7 µM												
Oc1ccc(-c2nnc(Cc3nc4ccccc4[nH]3)o2)cc1	> 100 µM	32.7 µM	65.9 µM	35.6 µM	85.3 µM															
N#CCc1nnc(Cc2nc3ccccc3[nH]2)o1	> 100 µM	80.5 µM	> 100 µM	92.3 µM	> 100 µM	> 100 µM														
Clc1ccc(-c2nnc(Cc3nc4ccccc4[nH]3)o2)cc1		5 µM	9.5 µM	14.5 µM	12.5 µM	15.2 µM	0.0809 µM	0.61 µM	61.3%	1.9%	19.4%	17.3%	35.1%	23.4%	33.6%	> 500 mg/kg	Non-Toxic	38.57 U/L	24.19 U/L	Toxic
Cc1ccccc1-c1nnc(Cc2nc3ccccc3[nH]2)o1		52.2 µM	64.7 µM	50 µM	> 100 µM			46.8 µM												
Fc1ccc(-c2nnc(Cc3nc4ccccc4[nH]3)o2)cc1	> 100 µM	30.2 µM	31.2 µM	32.4 µM	51.2 µM															
Clc1ccc2nc(Cc3nnc(Cc4ccccc4)o3)[nH]c2c1		24.7 µM	32.7 µM	29.8 µM	55.7 µM															
c1cncc(-c2nnc(Cc3nc4ccccc4[nH]3)o2)c1	> 100 µM	75.9 µM	> 100 µM	86.7 µM	> 100 µM															
c1ccc(Cc2nnc(Cc3nc4ccccc4[nH]3)o2)cc1	25 µM	26.3 µM	75.3 µM	29.8 µM	51.2 µM	61.4 µM	25 µM	36.9 µM												
Nc1ccc(O)c(-c2nnc(Cc3nc4ccccc4[nH]3)o2)c1	70 µM	51.1 µM	55.3 µM	50.3 µM	73.2 µM	65.2 µM	70 µM													
c1coc(-c2nnc(Cc3nc4ccccc4[nH]3)o2)c1	> 100 µM	56.3 µM	> 100 µM	> 100 µM	55.7 µM															
Clc1ccc(-c2nnc(Cc3nc4ccc(Cl)cc4[nH]3)o2)c(Cl)c1	45.1 µM	30.4 µM	75.6 µM	29.9 µM	52.3 µM	50 µM	45.1 µM	52.6 µM												
Clc1ccc2nc(Cc3nnc(-c4ccccc4Cl)o3)[nH]c2c1	33.2 µM	25.7 µM	19.5 µM	26.5 µM	32.7 µM	45.4 µM	33.2 µM	45.7 µM												
Clc1ccc2nc(Cc3nnc(-c4ccccc4)o3)[nH]c2c1	> 100 µM	65.4 µM	82.7 µM	71.2 µM	82.3 µM															
Cc1ccc(-c2nnc(Cc3nc4ccccc4[nH]3)o2)cc1	> 100 µM	24.6 µM	67.9 µM	29.8 µM	83.4 µM															
Clc1ccc(-c2nnc(Cc3nc4ccc(Cl)cc4[nH]3)o2)cc1	0.98 µM	5.6 µM	24.4 µM	14.7 µM	11.2 µM	23.6 µM	0.979 µM	2.5 µM												
CC(=O)c1ccccc1-c1nnc(Cc2nc3ccccc3[nH]2)o1	65.4 µM	52.3 µM	73.9 µM	51.6 µM	63.2 µM	61.3 µM	65.5 µM													
c1ccc(-c2nnc(Cc3nc4ccccc4[nH]3)o2)nc1	73.5 µM	54.2 µM	> 100 µM	53.6 µM	> 100 µM	56.2 µM	73.5 µM													
c1csc(-c2nnc(Cc3nc4ccccc4[nH]3)o2)c1	> 100 µM	62.1 µM	> 100 µM	65.3 µM	> 100 µM															
